Reference: ChEMBL document CHEMBL1138746, “Indolebutylamines as selective 5-HT(1A) agonists” (J Med Chem, 2004)

Legend:
[1] = target: T1, Adrenergic receptor alpha-1 (Homo sapiens, UniProt P35348+P25100+P35368); assay: Inhibition of Alpha-1 adrenergic receptor; format: protein assay
T1 sequence (P35348 whole entry): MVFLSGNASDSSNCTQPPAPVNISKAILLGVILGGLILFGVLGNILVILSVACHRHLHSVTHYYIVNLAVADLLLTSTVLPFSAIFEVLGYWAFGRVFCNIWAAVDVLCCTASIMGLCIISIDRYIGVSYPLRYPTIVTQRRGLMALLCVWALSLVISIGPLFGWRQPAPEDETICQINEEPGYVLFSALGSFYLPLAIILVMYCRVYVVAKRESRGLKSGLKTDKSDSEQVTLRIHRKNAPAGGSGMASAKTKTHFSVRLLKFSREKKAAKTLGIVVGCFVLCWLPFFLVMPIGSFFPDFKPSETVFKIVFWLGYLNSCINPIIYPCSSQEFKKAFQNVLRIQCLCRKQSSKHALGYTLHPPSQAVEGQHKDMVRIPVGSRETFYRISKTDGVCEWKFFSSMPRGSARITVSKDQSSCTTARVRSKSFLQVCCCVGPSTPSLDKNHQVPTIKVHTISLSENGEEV
T1 sequence (P25100 whole entry): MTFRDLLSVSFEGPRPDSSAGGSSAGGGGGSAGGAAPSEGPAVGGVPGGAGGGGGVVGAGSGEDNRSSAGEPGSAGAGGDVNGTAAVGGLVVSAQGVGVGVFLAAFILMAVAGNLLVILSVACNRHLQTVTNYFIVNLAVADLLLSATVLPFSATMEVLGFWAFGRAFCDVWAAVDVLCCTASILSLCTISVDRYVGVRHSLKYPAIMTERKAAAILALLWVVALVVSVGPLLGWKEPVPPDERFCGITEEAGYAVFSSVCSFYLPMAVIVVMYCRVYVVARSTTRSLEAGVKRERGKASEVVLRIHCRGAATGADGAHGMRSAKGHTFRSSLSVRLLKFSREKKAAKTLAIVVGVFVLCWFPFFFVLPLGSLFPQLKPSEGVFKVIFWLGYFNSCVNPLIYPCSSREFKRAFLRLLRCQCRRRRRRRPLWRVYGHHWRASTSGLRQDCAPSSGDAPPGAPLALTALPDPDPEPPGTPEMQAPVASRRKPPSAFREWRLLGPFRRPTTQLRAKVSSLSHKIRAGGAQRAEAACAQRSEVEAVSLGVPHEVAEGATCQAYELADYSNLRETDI
T1 sequence (P35368 whole entry): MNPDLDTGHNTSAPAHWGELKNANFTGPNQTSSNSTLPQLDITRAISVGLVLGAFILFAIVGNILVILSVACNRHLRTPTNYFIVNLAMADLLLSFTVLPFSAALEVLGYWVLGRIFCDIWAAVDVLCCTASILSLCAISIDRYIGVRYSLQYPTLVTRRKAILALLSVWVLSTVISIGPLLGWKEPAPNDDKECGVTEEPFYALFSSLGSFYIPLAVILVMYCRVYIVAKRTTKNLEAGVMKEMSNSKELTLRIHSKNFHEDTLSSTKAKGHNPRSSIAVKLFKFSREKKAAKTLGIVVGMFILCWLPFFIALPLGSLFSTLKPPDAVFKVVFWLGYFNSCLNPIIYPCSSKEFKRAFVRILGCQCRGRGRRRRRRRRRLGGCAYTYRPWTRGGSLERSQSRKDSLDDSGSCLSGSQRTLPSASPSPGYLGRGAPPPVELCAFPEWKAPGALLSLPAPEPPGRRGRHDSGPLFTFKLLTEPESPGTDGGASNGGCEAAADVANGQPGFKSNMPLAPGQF

[2] = Inhibition of hydroxytryptamine 2A receptor
[3] = Inhibition of hydroxytryptamine 2C receptor
D(3) dopamine receptor = D(3) dopamine receptor (Homo sapiens, UniProt P35462); assay: Inhibition of dopamine D3 receptor
[4] = Inhibition of hydroxytryptamine 1D receptor
D(4) dopamine receptor = target: T2, D(4) dopamine receptor (Homo sapiens, UniProt P21917); assay: Inhibition of dopamine D4 receptor
T2 sequence (P21917 whole entry): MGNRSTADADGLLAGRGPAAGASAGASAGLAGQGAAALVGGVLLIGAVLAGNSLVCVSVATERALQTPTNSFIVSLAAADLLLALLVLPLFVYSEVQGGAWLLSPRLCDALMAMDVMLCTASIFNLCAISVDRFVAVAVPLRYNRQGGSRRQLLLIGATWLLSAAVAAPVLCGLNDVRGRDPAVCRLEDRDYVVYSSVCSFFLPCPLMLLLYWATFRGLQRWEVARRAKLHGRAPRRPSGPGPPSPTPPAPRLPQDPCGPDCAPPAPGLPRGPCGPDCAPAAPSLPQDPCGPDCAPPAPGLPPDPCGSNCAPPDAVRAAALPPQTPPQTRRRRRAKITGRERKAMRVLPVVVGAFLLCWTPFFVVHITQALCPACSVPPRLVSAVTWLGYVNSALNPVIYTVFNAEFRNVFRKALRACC

D(2) dopamine receptor = D(2) dopamine receptor (Rattus norvegicus, UniProt P61169); assay: Displacement of [3H]spiperone from dopamine D2 receptor of rat striatal membranes; format: cell membranes, Membrane
Procedure, shortened: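 Rat striatal membranes (0.3–1.0 mg protein/mL) were incubated with 0.1 nM [3H]spiperone in Tris-HCl buffer (pH 7.1) containing 120 mmol/L NaCl, 5 mmol/L KCl, 1 mmol/L CaCl2, 1 mmol/L MgCl2 and 0.1% ascorbic acid, at 37 °C for 15 min. Bound ligand was separated by filtration with three ice-cold washes. Nonspecific binding was defined with 1 mmol/L (+)-butaclamol. IC50 (50% inhibition of binding) came from 5–10 concentrations, each in triplicate.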

Sequence of D(3) dopamine receptor (P35462 whole entry): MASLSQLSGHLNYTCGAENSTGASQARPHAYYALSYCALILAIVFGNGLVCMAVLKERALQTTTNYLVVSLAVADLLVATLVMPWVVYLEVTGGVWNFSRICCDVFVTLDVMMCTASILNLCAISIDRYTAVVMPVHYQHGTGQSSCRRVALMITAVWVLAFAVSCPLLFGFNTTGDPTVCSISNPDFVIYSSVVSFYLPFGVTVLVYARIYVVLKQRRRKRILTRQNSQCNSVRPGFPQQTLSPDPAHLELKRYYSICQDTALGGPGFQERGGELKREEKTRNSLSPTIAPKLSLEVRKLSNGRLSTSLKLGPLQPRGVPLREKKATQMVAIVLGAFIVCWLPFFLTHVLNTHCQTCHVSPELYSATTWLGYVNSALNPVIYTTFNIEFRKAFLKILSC
Sequence of D(2) dopamine receptor (P61169 whole entry): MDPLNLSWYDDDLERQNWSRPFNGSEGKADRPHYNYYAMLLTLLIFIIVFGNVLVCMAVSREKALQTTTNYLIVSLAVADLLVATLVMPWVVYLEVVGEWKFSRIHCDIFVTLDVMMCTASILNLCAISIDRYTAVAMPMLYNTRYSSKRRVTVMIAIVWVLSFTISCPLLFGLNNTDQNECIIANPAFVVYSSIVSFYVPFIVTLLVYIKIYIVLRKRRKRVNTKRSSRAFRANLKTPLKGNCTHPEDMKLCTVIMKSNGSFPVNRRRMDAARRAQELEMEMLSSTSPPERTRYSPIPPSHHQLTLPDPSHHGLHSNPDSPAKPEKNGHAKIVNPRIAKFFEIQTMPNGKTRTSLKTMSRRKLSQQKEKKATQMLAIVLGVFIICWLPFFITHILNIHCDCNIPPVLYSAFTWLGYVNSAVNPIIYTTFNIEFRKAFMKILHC

IC50 [1]: 500 nM | IC50 [2]: 2600 nM | IC50 [3]: > 1000 nM | IC50 (D(3) dopamine receptor): 1200 nM | IC50 [4]: 3000 nM | IC50 (D(4) dopamine receptor): 1800 nM | IC50 (D(2) dopamine receptor): 2900 nM
SMILES: O=C1c2ccccc2S(=O)(=O)N1CCCCN1CCN(c2ncccn2)CC1 [IPSAPIRONE]
